Measurements: ChEMBL document CHEMBL2424563, “Semisynthesis of mallotus B from rottlerin: evaluation of cytotoxicity and apoptosis-inducing activity” (J Nat Prod, 2013)
Calls of active or inactive are those of the source. No cut-off for these calls is given here.

Legend:
HL-60 [1] = experiment: Induction of apoptosis in human HL60 cells assessed as blebbing of cell wall at 10 to 40 uM after 24 hrs by phase contrast microscopic analysis; type: functional, cell-based
Summary of the method: (§1)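 HL-60 cells were exposed to the test concentrations for 24 h. Unstained cells were then photographed under phase-contrast microscopy to assess cellular morphology.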

HL-60 [2] = experiment: Induction of apoptosis in human HL60 cells assessed as nuclear condensation at 20 to 40 uM after 24 hrs by fluorescence microscopic analysis; type: functional, cell-based
Summary of the method: (§2)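 After 24 h exposure, HL-60 cells were pelleted at 400g, washed twice in PBS and fixed in cold acetic acid–methanol (1:3) for 3 h on ice. They were spread on slides and dried overnight at room temperature. Staining used Hoechst 33258 (5 μg/mL in 0.45 M disodium phosphate/0.01 M citric acid/0.05% Tween 20) for 30 min at room temperature. Slides were mounted in PBS–glycerol and viewed by fluorescence microscopy at 30× for condensed nuclei and apoptotic bodies.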

PC-3 = experiment: Cytotoxicity against human PC3 cells after 48 hrs by MTT assay; type: functional, cell-based; details: PC-3, 48 h
Summary of the method: (§3)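 Cell lines from NCI, grown in RPMI1640 or MEM with 10% heat-inactivated FBS at 37 °C under 5% CO2. Seeded at 6000 cells/well overnight, then exposed to 1, 10, 30, 50 and 100 μM for 48 h. MTT (2.5 mg/mL) added for 3 h, formazan dissolved in DMSO, OD read at 540 nm (ref 620 nm). Growth taken as treated vs untreated absorbance, giving IC50.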

HL-60 [3] = experiment: Cell cycle arrest in human HL60 cells assessed as accumulation at G2 phase at 30 uM after 24 hrs by propidium iodide staining-based FACS flow cytometric analysis (reference value: 1%); type: functional
Summary of the method: (§4)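 HL-60 cells seeded at 0.44 × 10^6/mL and exposed to 10, 20, 30 or 40 μM for 24 h. Cells were pelleted at 400g, washed in ice-cold PBS and fixed overnight in ice-cold 70% ethanol at 4 °C. They were treated with RNase (0.2 mg/mL) for 1 h at 37 °C, then stained with PI (10 μg/mL) for 30 min in the dark. Flow cytometry collected 10 000 events (FL2-A vs FL2-W). Sub-G0, G1, S and G2 fractions were fitted by modelling software.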

COLO 205 = experiment: Cytotoxicity against human COLO205 cells after 48 hrs by MTT assay; type: functional, cell-based; details: COLO 205, 48 h; summary of the method: as §3
HL-60 [4] = experiment: Cell cycle arrest in human HL60 cells assessed as accumulation at sub-G0 phase at 30 uM after 24 hrs by propidium iodide staining-based FACS flow cytometric analysis (reference value: 3%); type: functional; summary of the method: as §4
HL-60 [5] = experiment: Cell cycle arrest in human HL60 cells assessed as accumulation at S phase at 40 uM after 24 hrs by propidium iodide staining-based FACS flow cytometric analysis (reference value: 54%); type: functional; summary of the method: as §4
HepG2 = experiment: Cytotoxicity against human HepG2 cells after 48 hrs by MTT assay; type: functional, cell-based; details: HepG2, 48 h; summary of the method: as §3
HL-60 [6] = experiment: Cell cycle arrest in human HL60 cells assessed as accumulation at G1 phase at 40 uM after 24 hrs by propidium iodide staining-based FACS flow cytometric analysis (reference value: 45%); type: functional; summary of the method: as §4
HL-60 [7] = experiment: Cell cycle arrest in human HL60 cells assessed as accumulation at S phase at 10 uM after 24 hrs by propidium iodide staining-based FACS flow cytometric analysis (reference value: 54%); type: functional; summary of the method: as §4
HL-60 [8] = experiment: Induction of mitochondrial membrane potential loss in human HL60 cells at 20 uM after 24 hrs by rhodamine-123 staining-based FACS flow cytometric analysis (reference value: 5%); type: functional
HL-60 [9] = experiment: Cytotoxicity against human HL60 cells after 48 hrs by MTT assay; type: functional, cell-based; details: HL-60, 48 h; summary of the method: as §3
HL-60 [10] = experiment: Cell cycle arrest in human HL60 cells assessed as accumulation at S phase at 20 uM after 24 hrs by propidium iodide staining-based FACS flow cytometric analysis (reference value: 54%); type: functional; summary of the method: as §4
HL-60 [11] = experiment: Induction of apoptosis in human HL60 cells assessed as cell wall deformation at 20 to 40 uM after 24 hrs by fluorescence microscopic analysis; type: functional, cell-based; summary of the method: as §2
HL-60 [12] = experiment: Cell cycle arrest in human HL60 cells assessed as accumulation at G1 phase at 30 uM after 24 hrs by propidium iodide staining-based FACS flow cytometric analysis (reference value: 45%); type: functional; summary of the method: as §4
HL-60 [13] = experiment: Induction of apoptosis in human HL60 cells assessed as shrinkage of cell size at 20 to 40 uM after 24 hrs by fluorescence microscopic analysis; type: functional, cell-based; summary of the method: as §2
HL-60 [14] = experiment: Induction of apoptosis in human HL60 cells assessed as formation of scattered apoptotic bodies at 20 to 40 uM after 24 hrs by fluorescence microscopic analysis; type: functional, cell-based; summary of the method: as §2
HL-60 [15] = experiment: Cell cycle arrest in human HL60 cells assessed as accumulation at sub-G0 phase at 20 uM after 24 hrs by propidium iodide staining-based FACS flow cytometric analysis (reference value: 3%); type: functional; summary of the method: as §4
HL-60 [16] = experiment: Cell cycle arrest in human HL60 cells assessed as accumulation at sub-G0 phase after 24 hrs by propidium iodide staining-based FACS flow cytometric analysis; type: functional
Summary of the method: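 HL-60 cells at 0.44 × 10^6/mL treated at 10, 20, 30 and 40 μM for 24 h. Collected at 400g, then fixed overnight in ice-cold 70% ethanol at 4 °C. RNase (0.2 mg/mL) at 37 °C for 1 h, then PI (10 μg/mL) for 30 min in the dark. Flow cytometry on 10 000 events, FL2-A vs FL2-W. Sub-G0 fraction taken as apoptotic.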

HL-60 [17] = experiment: Cell cycle arrest in human HL60 cells assessed as accumulation at sub-G0 phase at 10 uM after 24 hrs by propidium iodide staining-based FACS flow cytometric analysis (reference value: 3%); type: functional; summary of the method: as §4
HL-60 [18] = experiment: Cell cycle arrest in human HL60 cells assessed as accumulation at sub-G0 phase at 40 uM after 24 hrs by propidium iodide staining-based FACS flow cytometric analysis (reference value: 3%); type: functional; summary of the method: as §4
HL-60 [19] = experiment: Cell cycle arrest in human HL60 cells assessed as accumulation at G2 phase at 40 uM after 24 hrs by propidium iodide staining-based FACS flow cytometric analysis (reference value: 1%); type: functional; summary of the method: as §4
HL-60 [20] = experiment: Induction of mitochondrial membrane potential loss in human HL60 cells at 10 uM after 24 hrs by rhodamine-123 staining-based FACS flow cytometric analysis (reference value: 5%); type: functional
HL-60 [21] = experiment: Induction of mitochondrial membrane potential loss in human HL60 cells at 30 uM after 24 hrs by rhodamine-123 staining-based FACS flow cytometric analysis (reference value: 5%); type: functional
HL-60 [22] = experiment: Induction of apoptosis in human HL60 cells assessed as vesicle formation at 10 to 40 uM after 24 hrs by phase contrast microscopic analysis; type: functional, cell-based; summary of the method: as §1
HL-60 [23] = experiment: Cell cycle arrest in human HL60 cells assessed as accumulation at G2 phase at 20 uM after 24 hrs by propidium iodide staining-based FACS flow cytometric analysis (reference value: 1%); type: functional; summary of the method: as §4
HL-60 [24] = experiment: Cell cycle arrest in human HL60 cells assessed as accumulation at G2 phase at 10 uM after 24 hrs by propidium iodide staining-based FACS flow cytometric analysis (reference value: 1%); type: functional; summary of the method: as §4
HL-60 [25] = experiment: Induction of mitochondrial membrane potential loss in human HL60 cells at 40 uM after 24 hrs by rhodamine-123 staining-based FACS flow cytometric analysis (reference value: 5%); type: functional
HL-60 [26] = experiment: Cell cycle arrest in human HL60 cells assessed as accumulation at G1 phase at 20 uM after 24 hrs by propidium iodide staining-based FACS flow cytometric analysis (reference value: 45%); type: functional; summary of the method: as §4
MIA PaCa-2 = experiment: Cytotoxicity against human MIAPaCa2 cells after 48 hrs by MTT assay; type: functional, cell-based; details: MIA PaCa-2, 48 h; summary of the method: as §3
HL-60 [27] = experiment: Cell cycle arrest in human HL60 cells assessed as accumulation at G1 phase at 10 uM after 24 hrs by propidium iodide staining-based FACS flow cytometric analysis (reference value: 45%); type: functional; summary of the method: as §4
HL-60 [28] = experiment: Cell cycle arrest in human HL60 cells assessed as accumulation at S phase at 30 uM after 24 hrs by propidium iodide staining-based FACS flow cytometric analysis (reference value: 54%); type: functional; summary of the method: as §4

SMILES | Activity (HL-60 [1]) | Activity (HL-60 [2]) | IC50 (PC-3) [µM] | Activity (HL-60 [3]) [%] | IC50 (COLO 205) [µM] | Activity (HL-60 [4]) [%] | Activity (HL-60 [5]) [%] | IC50 (HepG2) [µM] | Activity (HL-60 [6]) [%] | Activity (HL-60 [7]) [%] | Activity (HL-60 [8]) [%] | IC50 (HL-60 [9]) [µM] | Activity (HL-60 [10]) [%] | Activity (HL-60 [11]) | Activity (HL-60 [12]) [%] | Activity (HL-60 [13]) | Activity (HL-60 [14]) | Activity (HL-60 [15]) [%] | Activity (HL-60 [17]) [%] | IC50 (MIA PaCa-2) [µM] | also measured
CC(=O)c1c(O)c(C)c(O)c(Cc2c(O)c3c(c(C(=O)/C=C/c4ccccc4)c2O)OC(C)(C)C=C3)c1O [ROTTLERIN] | Active | Active | > 20 | 12 | > 20 | 80 | 63 | > 20 | 33 | 26 | 28 | 9 | 31 | Active | 42 | Active | Active | 64 | 19.6 | 8 | Activity (HL-60 [16]): Dose-dependent effect; Activity (HL-60 [18]): 84%; Activity (HL-60 [19]): 4%; Activity (HL-60 [20]): 18%; Activity (HL-60 [21]): 61%; Activity (HL-60 [22]): Active; Activity (HL-60 [23]): 12%; Activity (HL-60 [24]): 7%; Activity (HL-60 [25]): 89%; Activity (HL-60 [26]): 58%; Activity (HL-60 [27]): 67%; Activity (HL-60 [28]): 46%
CC[C@@]1(O)C(=O)OCc2c1cc1n(c2=O)Cc2cc3ccccc3nc2-1 [CAMPTOTHECIN] |  |  | 1.2 |  | 0.05 |  |  | 0.2 |  |  |  | 0.06 |  |  |  |  |  |  |  | 0.19 | 
CC1(C)C=Cc2c(OCc3ccccc3)cc(O)c(C(=O)/C=C/c3ccccc3)c2O1 | Active | Active | > 20 | 8 | > 20 | 39 | 42 | > 20 | 46 | 54 | 23 | 15 | 48 | Active | 43 | Active | Active | 9 | 3 | > 20 | Activity (HL-60 [18]): 83%; Activity (HL-60 [19]): 12%; Activity (HL-60 [20]): 6%; Activity (HL-60 [21]): 38%; Activity (HL-60 [22]): Active; Activity (HL-60 [23]): 8%; Activity (HL-60 [24]): 6%; Activity (HL-60 [25]): 68%; Activity (HL-60 [26]): 45%; Activity (HL-60 [27]): 40%; Activity (HL-60 [28]): 49%
CC(=O)c1c(O)c(C)c(O)c(Cc2c(O)c(CC=C(C)C)c(O)c3c2O[C@H](c2ccccc2)CC3=O)c1O | Active | Active | > 20 | 7 | > 20 | 29 | 22 | > 20 | 60 | 20 | 12 | 16 | 18 | Active | 77 | Active | Active | 26 | 14 | 9 | Activity (HL-60 [18]): 55%; Activity (HL-60 [19]): 18%; Activity (HL-60 [20]): 6%; Activity (HL-60 [21]): 25%; Activity (HL-60 [22]): Active; Activity (HL-60 [23]): 4%; Activity (HL-60 [24]): 5%; Activity (HL-60 [25]): 43%; Activity (HL-60 [26]): 78%; Activity (HL-60 [27]): 75%; Activity (HL-60 [28]): 16%
